In ChEMBL document CHEMBL1629615, “Intrapulmonary pharmacokinetics and pharmacodynamics of posaconazole at steady state in healthy subjects” (Antimicrob Agents Chemother, 2009):

Assays:
[1] = Drug level in healthy human lung epithelial lining fluid at 400 mg, po every 12 hrs for 7 days measured after 12 hrs of last dose; format: ADME, organism-based; details: read-out: Drug uptake
Procedure, shortened: (§1)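 Healthy adults got 400 mg oral suspension (40 mg/ml) 10 min after a high-fat meal every 12 h, for 14 doses over 8 days. Each subject had one bronchoscopy with BAL under topical lidocaine, no sedation, at 3, 5, 8, 12 or 24 h after the last dose. BAL fluid was spun at 400 x g for 5 min at 4°C. Supernatant and cell pellet were frozen at –70°C and assayed by LC-MS/MS against a plasma calibration curve. ELF volume was derived from urea.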

[2] = Ratio of Drug level in healthy human alveolar cell to drug level in healthy human plasma at 400 mg, po every 12 hrs for 7 days measured after 5 hrs of last dose; format: ADME, organism-based, Pneumocyte; details: alveolar cells / plasma
[3] = Ratio of Drug level in healthy human alveolar cell to drug level in healthy human plasma at 400 mg, po every 12 hrs for 7 days measured after 8 hrs of last dose; format: ADME, organism-based, Pneumocyte; details: alveolar cells / plasma
[4] = Drug level in healthy human lung epithelial lining fluid at 400 mg, po every 12 hrs for 7 days measured after 24 hrs of last dose; format: ADME, organism-based; details: read-out: Drug uptake; procedure, shortened: as §1
[5] = Drug level in healthy human alveolar cell at 400 mg, po every 12 hrs for 7 days measured after 12 hrs of last dose; format: ADME, organism-based, Pneumocyte; details: alveolar cells, read-out: Drug uptake; procedure, shortened: as §1
[6] = Tmax in healthy human lung epithelial lining fluid at 400 mg, po every 12 hrs for 7 days; format: ADME, organism-based
Procedure, shortened: (§2)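 Noncompartmental analysis of day-8 concentration-time data after 14 oral 400 mg doses every 12 h. Plasma parameters came from each subject's profile. ELF and alveolar cell values came from mean concentrations at each BAL time (3 to 24 h). AUC0-12 was calculated by the linear trapezoidal method.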

[7] = Tmax in healthy human plasma at 400 mg, po every 12 hrs for 7 days; format: ADME, organism-based; procedure, shortened: as §2
[8] = Ratio of Drug level in healthy human alveolar cell to drug level in healthy human plasma at 400 mg, po every 12 hrs for 7 days measured after 24 hrs of last dose; format: ADME, organism-based, Pneumocyte; details: alveolar cells / plasma
[9] = Drug level in healthy human plasma at 400 mg, po every 12 hrs for 7 days measured after 24 hrs of last dose; format: ADME, organism-based; details: read-out: Drug uptake
Procedure, shortened: (§3)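 Same dosing: 400 mg oral suspension after a high-fat meal every 12 h, 14 doses. Blood went into EDTA tubes at 0, 3, 5, 8, 12 and 24 h after the final dose and was spun at 1,300 x g for 10 min at 4°C. Plasma was frozen and assayed by validated LC-MS/MS, LLOQ 1.00 ng/ml, calibration 1.00 to 4,000 ng/ml.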

[10] = Drug level in healthy human plasma at 400 mg, po every 12 hrs for 7 days measured after 12 hrs of last dose; format: ADME, organism-based; details: read-out: Drug uptake; procedure, shortened: as §3
[11] = Cmax in healthy human alveolar cell at 400 mg, po every 12 hrs for 7 days; format: ADME, organism-based, Lung, Pneumocyte; parameters: dose 400 mg, route oral; details: alveolar cells; procedure, shortened: as §2
[12] = Ratio of Cmax in healthy human lung epithelial lining fluid at 400 mg, po every 12 hrs for 7 days to MIC90 for Aspergillus spp.; format: functional
[13] = Ratio of Cmax in healthy human alveolar cell at 400 mg, po every 12 hrs for 7 days to MIC90 for Aspergillus spp.; format: functional, Pneumocyte
[14] = Ratio of Drug level in healthy human alveolar cell to drug level in healthy human plasma at 400 mg, po every 12 hrs for 7 days measured after 12 hrs of last dose; format: ADME, organism-based, Pneumocyte; details: alveolar cells / plasma
[15] = Ratio of AUC (0 to 24 hrs) in healthy human lung epithelial lining fluid at 400 mg, po every 12 hrs for 7 days to MIC90 for Aspergillus spp.; format: functional
[16] = Drug level in healthy human plasma at 400 mg, po every 12 hrs for 7 days measured after 3 hrs of last dose; format: ADME, organism-based; details: read-out: Drug uptake; procedure, shortened: as §3
Homo sapiens [17] = experiment: Toxicity in healthy human plasma assessed as blood chemistry analysis at 400 mg, po every 12 hrs for 7 days; format: organism-based; details: in vivo
Procedure, shortened: (§4)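 Safety in healthy adults (21 to 55 y) given 400 mg orally every 12 h with a high-fat meal for 14 doses. Screening blood chemistry, hematology, urinalysis and ECG (corrected QT) were repeated on day 8.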

Homo sapiens [18] = experiment: Cardiotoxicity in healthy human assessed as corrected QT intervals at 400 mg, po every 12 hrs for 8 days; details: in vivo
[19] = Ratio of Drug level in healthy human alveolar cell to drug level in healthy human plasma at 400 mg, po every 12 hrs for 7 days measured after 3 hrs of last dose; format: ADME, organism-based, Pneumocyte; details: alveolar cells / plasma
[20] = Drug level in healthy human alveolar cell at 400 mg, po every 12 hrs for 7 days measured after 8 hrs of last dose; format: ADME, organism-based, Pneumocyte; details: alveolar cells, read-out: Drug uptake; procedure, shortened: as §1
Homo sapiens [21] = experiment: Toxicity in healthy human assessed as urine analysis at 400 mg, po every 12 hrs for 7 days; format: organism-based; details: in vivo; procedure, shortened: as §4
[22] = Ratio of Cmax in healthy human plasma at 400 mg, po every 12 hrs for 7 days to MIC90 for Aspergillus spp.; format: functional
[23] = AUC (0 to 12 hrs) in healthy human alveolar cell at 400 mg, po every 12 hrs for 7 days; format: ADME, organism-based, Pneumocyte; parameters: time < 12 hr, dose 400 mg, route oral; details: alveolar cells; procedure, shortened: as §2
[24] = Drug level in healthy human plasma at 400 mg, po every 12 hrs for 7 days measured after 8 hrs of last dose; format: ADME, organism-based; details: read-out: Drug uptake; procedure, shortened: as §3
Plasma = experiment: T>MIC90 in healthy human plasma at 400 mg, po every 12 hrs for 7 days; format: functional
[25] = AUC (0 to 12 hrs) in healthy human lung epithelial lining fluid at 400 mg, po every 12 hrs for 7 days; format: ADME, organism-based; parameters: time < 12 hr, dose 400 mg, route oral; procedure, shortened: as §2
Homo sapiens [26] = experiment: Toxicity in healthy human plasma assessed as hematological analysis at 400 mg, po every 12 hrs for 7 days; format: organism-based; details: in vivo; procedure, shortened: as §4
[27] = Cmax in healthy human plasma at 400 mg, po every 12 hrs for 7 days; format: ADME, organism-based; parameters: dose 400 mg, route oral; procedure, shortened: as §2
Homo sapiens [28] = experiment: Toxicity in healthy human assessed as vital adverse effects at 400 mg, po every 12 hrs for 7 days; format: organism-based; details: in vivo; procedure, shortened: as §4
[29] = Tmax in healthy human alveolar cell at 400 mg, po every 12 hrs for 7 days; format: ADME, organism-based, Pneumocyte; details: alveolar cells; procedure, shortened: as §2
[30] = Ratio of Drug level in healthy human lung epithelial lining fluid to drug level in healthy human plasma at 400 mg, po every 12 hrs for 7 days measured after 24 hrs of last dose; format: ADME, organism-based
[31] = Protein binding in human; format: ADME, organism-based; details: in vivo, read-out: PB
[32] = Ratio of Drug level in healthy human lung epithelial lining fluid to drug level in healthy human plasma at 400 mg, po every 12 hrs for 7 days measured after 3 hrs of last dose; format: ADME, organism-based
[33] = Ratio of Drug level in healthy human lung epithelial lining fluid to drug level in healthy human plasma at 400 mg, po every 12 hrs for 7 days measured after 5 hrs of last dose; format: ADME, organism-based
[34] = Drug level in healthy human alveolar cell at 400 mg, po every 12 hrs for 7 days measured after 5 hrs of last dose; format: ADME, organism-based, Pneumocyte; details: alveolar cells, read-out: Drug uptake; procedure, shortened: as §1
[35] = Ratio of Drug level in healthy human lung epithelial lining fluid to drug level in healthy human plasma at 400 mg, po every 12 hrs for 7 days measured after 8 hrs of last dose; format: ADME, organism-based
[36] = Half life in human; format: ADME, organism-based; details: in vivo
[37] = Ratio of Drug level in healthy human lung epithelial lining fluid to drug level in healthy human plasma at 400 mg, po every 12 hrs for 7 days measured after 12 hrs of last dose; format: ADME, organism-based
[38] = Drug level in healthy human alveolar cell at 400 mg, po every 12 hrs for 7 days measured after 3 hrs of last dose; format: ADME, organism-based, Pneumocyte; details: alveolar cells, read-out: Drug uptake; procedure, shortened: as §1
[39] = Drug level in healthy human lung epithelial lining fluid at 400 mg, po every 12 hrs for 7 days measured after 5 hrs of last dose; format: ADME, organism-based; details: read-out: Drug uptake; procedure, shortened: as §1
[40] = Ratio of AUC (0 to 24 hrs) in healthy human alveolar cell at 400 mg, po every 12 hrs for 7 days to MIC90 for Aspergillus spp.; format: functional, Pneumocyte
[41] = AUC (0 to 12 hrs) in healthy human plasma at 400 mg, po every 12 hrs for 7 days; format: ADME, organism-based; parameters: dose 400 mg, time < 12 hr, route oral; procedure, shortened: as §2
[42] = Drug level in healthy human lung epithelial lining fluid at 400 mg, po every 12 hrs for 7 days measured after 8 hrs of last dose; format: ADME, organism-based; details: read-out: Drug uptake; procedure, shortened: as §1
[43] = T>MIC90 in healthy human alveolar cell at 400 mg, po every 12 hrs for 7 days; format: functional, Pneumocyte
[44] = Cmax in healthy human lung epithelial lining fluid at 400 mg, po every 12 hrs for 7 days; format: ADME, organism-based; parameters: dose 400 mg, route oral; procedure, shortened: as §2
[45] = Drug level in healthy human plasma at 400 mg, po every 12 hrs for 7 days measured after 5 hrs of last dose; format: ADME, organism-based; details: read-out: Drug uptake; procedure, shortened: as §3
[46] = Drug level in healthy human lung epithelial lining fluid at 400 mg, po every 12 hrs for 7 days measured after 3 hrs of last dose; format: ADME, organism-based; details: read-out: Drug uptake; procedure, shortened: as §1
[47] = T>MIC90 in healthy human lung epithelial lining fluid at 400 mg, po every 12 hrs for 7 days; format: functional
[48] = Drug level in healthy human alveolar cell at 400 mg, po every 12 hrs for 7 days measured after 24 hrs of last dose; format: ADME, organism-based, Pneumocyte; details: alveolar cells, read-out: Drug uptake; procedure, shortened: as §1
[49] = Ratio of AUC (0 to 24 hrs) in healthy human plasma at 400 mg, po every 12 hrs for 7 days to MIC90 for Aspergillus spp.; format: functional

Q: For `CC[C@@H]([C@H](C)O)n1ncn(-c2ccc(N3CCN(c4ccc(OC[C@@H]5CO[C@@](Cn6cncn6)(c6ccc(F)cc6F)C5)cc4)CC3)cc2)c1=O` [POSACONAZOLE], which concentration at 12 h [1] is on record?
A: 1020 ng/mL

Q: What about the Kp at 5 h [2] of the same molecule?
A: 44.3

Q: And the Kp at 8 h [3]?
A: 32.5

Q: What about the concentration at 24 h [4] of the same molecule?
A: 1800 ng/mL

Q: And the concentration at 12 h [5]?
A: 49000 ng/mL

Q: What about the Tmax [6] of the same molecule?
A: 5 h

Q: What about the Tmax [7] of the same molecule?
A: 3.6 h

Q: What about the Kp at 24 h [8] of the same molecule?
A: 34.9

Q: And the concentration at 24 h [9]?
A: 1280 ng/mL

Q: What about the concentration at 12 h [10] of the same molecule?
A: 1620 ng/mL

Q: What about the Cmax [11] of the same molecule?
A: 87700 ng/mL

Q: What about the Ratio [12] of the same molecule?
A: 3.72

Q: What about the Ratio [13] of the same molecule?
A: 175

Q: And the Kp at 12 h [14]?
A: 27.3

Q: What about the Ratio [15] of the same molecule?
A: 73.2

Q: And the concentration at 3 h [16]?
A: 1930 ng/mL

Q: What about the Activity (Homo sapiens [17]) of the same molecule?
A: Non-toxic

Q: And the Activity (Homo sapiens [18])?
A: Non-toxic

Q: What about the Kp at 3 h [19] of the same molecule?
A: 34.5

Q: And the concentration at 8 h [20]?
A: 60900 ng/mL

Q: What about the Activity (Homo sapiens [21]) of the same molecule?
A: Non-toxic

Q: What about the Ratio [22] of the same molecule?
A: 4.15

Q: And the AUC at 12 h [23]?
A: 715000 ng·h/mL

Q: What about the concentration at 8 h [24] of the same molecule?
A: 1730 ng/mL

Q: And the T>MIC90 (Plasma)?
A: 22.3 h

Q: What about the AUC at 12 h [25] of the same molecule?
A: 18300 ng·h/mL

Q: What about the Activity (Homo sapiens [26]) of the same molecule?
A: Non-toxic

Q: What about the Cmax [27] of the same molecule?
A: 2080 ng/mL

Q: And the Activity (Homo sapiens [28])?
A: Non-toxic

Q: And the Tmax [29]?
A: 5 h

Q: And the Kp at 24 h [30]?
A: 0.92

Q: And the fraction unbound [31]?
A: < 0.02

Q: And the Kp at 3 h [32]?
A: 1.08

Q: And the Kp at 5 h [33]?
A: 0.75

Q: And the concentration at 5 h [34]?
A: 87700 ng/mL

Q: What about the Kp at 8 h [35] of the same molecule?
A: 0.95

Q: And the half-life [36]?
A: 35 h

Q: And the Kp at 12 h [37]?
A: 0.59

Q: And the concentration at 3 h [38]?
A: 46200 ng/mL

Q: And the concentration at 5 h [39]?
A: 1860 ng/mL

Q: And the Ratio [40]?
A: 2860

Q: And the AUC at 12 h [41]?
A: 21900 ng·h/mL

Q: What about the concentration at 8 h [42] of the same molecule?
A: 1690 ng/mL

Q: And the “T>MIC90” value [43]?
A: 24 h

Q: What about the Cmax [44] of the same molecule?
A: 1860 ng/mL

Q: And the concentration at 5 h [45]?
A: 1930 ng/mL

Q: What about the concentration at 3 h [46] of the same molecule?
A: 1660 ng/mL

Q: What about the “T>MIC90” value [47] of the same molecule?
A: 24 h

Q: What about the concentration at 24 h [48] of the same molecule?
A: 60700 ng/mL

Q: What about the Ratio [49] of the same molecule?
A: 87.6
